Among the data in ChEMBL document CHEMBL1157264, “Hispidin derivatives from the mushroom Inonotus xeranticus and their antioxidant activity” (J Nat Prod, 2006) are IC50 and Activity values, retold here.

Activity calls are given as the source filed them. The rule behind the calls is not given here.

Holding throughout (assay type): functional
Test [1] is described as follows: Antioxidant activity assessed as superoxide radical anion scavenging activity after 30 mins by microplate reader. An outline of the steps: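 Xanthine/xanthine oxidase system: 50 mM potassium phosphate pH 7.8, 1 mM EDTA, 0.04 mM NBT, 0.18 mM xanthine, 250 mU/mL xanthine oxidase plus sample, 30 min at 37 °C in the dark. NBT-formazan read at 560 nm, background from a no-enzyme control subtracted. IC50 derived; BHA reference.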

Test [2] concerns Radical scavenging activity. The test is described as follows: Antioxidant activity assessed as DPPH radical scavenging activity for 20 mins by ELISA. An outline of the steps: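 Samples in DMSO added to 150 µM DPPH in ethanol, vortexed, incubated 20 min at room temperature, absorbance read at 517 nm. Activity taken from the absorbance difference versus DMSO control; vitamin E and caffeic acid references.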

The nature of test [3]: Antioxidant activity assessed as ABTS radical scavenging activity after 12 hrs by ELISA. As to conditions: in the assay text read “after 6 mins” for “after 12 hrs”. An outline of the steps:
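ABTS dissolved in water at 7 mM, reacted with 2.45 mM potassium persulfate (final) and left 12 h in the dark at room temperature to form ABTS•+. Radical solution (A734 0.700) added to samples in EtOH, absorbance read after mixing for up to 6 min. IC50 derived; vitamin E reference.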

On to `COc1ccc(O)c(C(C)(C)C)c1.COc1ccc(O)cc1C(C)(C)C` [BUTYLATED HYDROXYANISOLE], for which the IC50 in test [1] stood at 10 µM.
As to `CC1=CC(=O)C2(O1)c1c(cc(/C=C/c3ccc(O)c(O)c3)oc1=O)OC2c1ccc(O)c(O)c1` (stereo not given) [INOSCAVIN A], the outcome in test [2] was inactive. In test [1], the IC50 was found to be 78 µM.
The corresponding values for `COC1(C)Oc2cc(/C=C/c3ccc(O)c(O)c3)oc(=O)c2/C1=C/c1ccc(O)c(O)c1` (stereo not given) [INOSCAVIN B] are “inactive” and 95 µM.
For the compound `COc1cc(/C=C/c2cc3c(c(=O)o2)C2(OC(C)=CC2=O)C(c2ccc(O)c(O)c2)O3)ccc1O` (stereo not given) [METHYLINOSCAVIN A], the result in test [2] was inactive. The figures for the IC50 in test [1] and in test [3] were 20 µM and 10.7 µM, respectively.
As to `COc1cc(/C=C/c2cc3c(c(=O)o2)/C(=C/c2ccc(O)c(O)c2)C(C)(OC)O3)ccc1O` (stereo not given) [METHYLINOSCAVIN B], the outcome in test [2] was inactive. Moreover, the IC50 worked out at 38 µM in test [1] and 13.1 µM in test [3].
For `COC1(CC(C)=O)Oc2cc(/C=C/c3ccc(O)c(O)c3)oc(=O)c2/C1=C/c1ccc(O)c(O)c1` (stereo not given) [PHELLIGRIDIN F] the same measures were “inactive”, 40 µM and 11.4 µM.
Regarding VITAMIN E, the IC50 in test [3] stood at 6 µM.
